Source: ChEMBL document CHEMBL4261552, “4-Hydroxy-N-[3,5-bis(trifluoromethyl)phenyl]-1,2,5-thiadiazole-3-carboxamide: a novel inhibitor of the canonical NF-κB cascade” (Medchemcomm, 2017)
pIC50: −log10 of the molar value.

Legend:
MDA-MB-231 [1] = experiment: Inhibition of constitutively activated canonical NF-kB signaling pathway in human MDA-MB-231 cells assessed as residual activity at 10 uM after 24 hrs by luciferase reporter gene assay relative to control; type: cell-based
Summary of the method: (§1)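 MDA-MB-231 cells (constitutive NF-κB) nucleofected with 3 µg of NF-κB-RE firefly luciferase plus TK-Renilla plasmids (10:1), then cultured 24 h. Compound added for a further 6 h or 24 h, without stimulus. Firefly/Renilla ratio expressed as % of DMSO-treated control; mean ± SD of three independent experiments.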

MDA-MB-231 [2] = experiment: Antiproliferative activity against human MDA-MB-231 cells assessed as DNA content after 72 hrs by Hoechst 33258 staining based fluorescence assay; type: functional, cell-based; details: MDA-MB-231, 72 h
Summary of the method: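 MDA-MB-231 cells (5 x 10³/well) grown in DMEM with 10% FBS and exposed to 0.001 - 200 µM compound or DMSO vehicle for 72 h. Cells were washed with PBS and lysed in 0.02% SDS in SSC buffer for 1 h at 37 °C. Hoechst 33258 (1 µg/mL) was then added and fluorescence read at ex 355/em 460 nm. IC50 taken by nonlinear regression; mean ± SD of three independent experiments.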

MDA-MB-231 [3] = experiment: Inhibition of constitutively activated canonical NF-kB signaling pathway in human MDA-MB-231 cells assessed as residual activity at 10 uM after 6 hrs by luciferase reporter gene assay relative to control; type: cell-based; summary of the method: as §1
[4] = target: T1, Inhibitor of nuclear factor kappa-B kinase subunit beta (Homo sapiens, UniProt O14920); experiment: Inhibition of IKK-beta in human Jurkat cells assessed as reduction in TNFalpha-stimulated IkBalpha degradation preincubated for 60 mins followed by TNFalpha stimulation for 20 mins by immunoblot analysis; type: cell-based
T1 sequence (O14920 whole entry): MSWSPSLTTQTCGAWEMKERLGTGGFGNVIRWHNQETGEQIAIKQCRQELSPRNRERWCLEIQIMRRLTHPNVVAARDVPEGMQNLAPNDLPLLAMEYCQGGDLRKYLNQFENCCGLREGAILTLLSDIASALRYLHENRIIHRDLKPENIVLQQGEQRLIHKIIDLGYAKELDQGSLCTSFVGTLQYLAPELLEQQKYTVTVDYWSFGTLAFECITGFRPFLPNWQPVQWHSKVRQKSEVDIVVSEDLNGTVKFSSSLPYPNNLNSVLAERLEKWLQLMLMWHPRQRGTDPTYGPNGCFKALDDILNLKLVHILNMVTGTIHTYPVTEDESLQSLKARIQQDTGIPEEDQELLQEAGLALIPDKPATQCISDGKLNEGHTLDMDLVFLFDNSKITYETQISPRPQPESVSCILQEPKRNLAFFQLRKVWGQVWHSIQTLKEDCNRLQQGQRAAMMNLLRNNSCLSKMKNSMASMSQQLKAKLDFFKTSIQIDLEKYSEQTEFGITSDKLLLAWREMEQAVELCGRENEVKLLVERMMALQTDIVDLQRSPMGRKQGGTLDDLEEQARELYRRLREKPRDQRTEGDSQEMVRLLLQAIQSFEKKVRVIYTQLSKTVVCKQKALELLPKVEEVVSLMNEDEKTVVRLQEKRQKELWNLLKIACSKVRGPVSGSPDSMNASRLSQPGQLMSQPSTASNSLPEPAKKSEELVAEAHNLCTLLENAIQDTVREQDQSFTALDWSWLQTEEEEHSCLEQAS

[5] = target: T2, Inhibitor of nuclear factor kappa-B kinase subunit epsilon (Homo sapiens) (UniProt Q14164); experiment: Inhibition of human IKKepsilon at 100 uM using ERLLDDRHDSGLDSMKDEE as substrate after 60 mins in presence of ATP by ADP-Glo kinase assay relative to control
T2 sequence (whole entry): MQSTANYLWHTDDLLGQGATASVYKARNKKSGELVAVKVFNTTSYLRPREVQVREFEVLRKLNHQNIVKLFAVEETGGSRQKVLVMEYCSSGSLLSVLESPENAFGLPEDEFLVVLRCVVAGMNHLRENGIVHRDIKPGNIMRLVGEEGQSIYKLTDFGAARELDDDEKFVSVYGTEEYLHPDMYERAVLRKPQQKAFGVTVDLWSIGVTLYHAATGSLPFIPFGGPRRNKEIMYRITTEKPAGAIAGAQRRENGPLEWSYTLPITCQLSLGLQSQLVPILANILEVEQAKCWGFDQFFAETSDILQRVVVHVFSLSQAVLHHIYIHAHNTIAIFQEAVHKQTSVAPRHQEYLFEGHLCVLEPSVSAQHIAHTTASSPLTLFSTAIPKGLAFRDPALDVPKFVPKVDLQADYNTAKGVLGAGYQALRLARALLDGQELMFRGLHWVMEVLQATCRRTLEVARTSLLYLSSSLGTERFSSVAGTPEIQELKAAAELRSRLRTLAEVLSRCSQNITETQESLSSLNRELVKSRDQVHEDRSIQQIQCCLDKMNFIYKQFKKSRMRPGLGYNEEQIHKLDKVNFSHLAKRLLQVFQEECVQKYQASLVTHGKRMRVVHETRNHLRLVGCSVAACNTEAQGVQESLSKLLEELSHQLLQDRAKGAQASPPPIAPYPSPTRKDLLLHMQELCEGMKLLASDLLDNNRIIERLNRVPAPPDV

Jurkat = experiment: Inhibition of TNFalpha-activated canonical NF-kB signaling pathway in human Jurkat cells assessed as residual activity at 1 uM after 6 hrs by luciferase reporter gene assay relative to control; type: cell-based
Summary of the method: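 Jurkat cells nucleofected with 3 µg of NF-κB-RE firefly luciferase and TK-Renilla plasmids (10:1), then cultured 24 h at 37 °C. Compound added for a further 6 h, with TNFα in the last 20 min. Firefly luminescence normalized to Renilla and expressed as % of DMSO+TNFα control; mean ± SD of three experiments.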

O=C(Nc1cc(C(F)(F)F)cc(C(F)(F)F)c1)c1cc(Cl)ccc1O [IMD-0354]
Activity (MDA-MB-231 [1]): 58.3%
pIC50 (MDA-MB-231 [2]): 6.19
Activity (MDA-MB-231 [3]): 99%
pIC50 [4]: 6.66
inhibition [5]: 30.5%
Activity (Jurkat): 23.5%

O=C(Nc1cc(C(F)(F)F)cc(C(F)(F)F)c1)c1nsnc1O
Activity (MDA-MB-231 [1]): 63%
pIC50 (MDA-MB-231 [2]): 5.89
Activity (MDA-MB-231 [3]): 96.1%
pIC50 [4]: 6.84
inhibition [5]: 30.2%
Activity (Jurkat): 15.9%
